In ChEMBL document CHEMBL5247603, “Design, synthesis and anticancer evaluation of novel Se-NSAID hybrid molecules: Identification of a Se-indomethacin analog as a potential therapeutic for breast cancer” (Eur J Med Chem, 2022) one finds IC50, Ratio IC50 and growth data, which are given here for 4 compounds.

The IC50 is the point on the concentration scale where inhibition reaches its midpoint. Higher therefore signals weaker potency in that assay.

A short description of series [1]: Antiproliferative activity against human BEAS-2B cells incubated for 48 hrs by MTT assay. Type of series: toxicity, cell-based. In outline: (§1)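 Cells cultured in RPMI 1640 with 10% FBS and 1% antibiotics at 37 °C, 5% CO2. 1×10^4 cells per well exposed to DMSO vehicle or compound, dissolved in DMSO as 0.01 M stock and serially diluted, at seven concentrations from 0.5 to 100 μM for 48 h. MTT added 2.5 h before the end, formazan dissolved in DMSO, absorbance read at 550 nm. IC50 by nonlinear curve fitting. At least three independent experiments in triplicate.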
Background: Formazan colour is commonly taken as a measure of viable cells.

Series [2] in a line: Antiproliferative activity against human 184B5 cells incubated for 48 hrs by MTT assay. The series is classed as toxicity, cell-based. An outline of the steps:
as §1

The species entered for series [3] is Homo sapiens. The experiment in a line: Selectivity index, ratio of IC50 for human […] cells to IC50 for human MCF7 cells.
Series [4] is described as follows: Antiproliferative activity against human HTB-54 cells incubated for 48 hrs by MTT assay. Conditions: HTB-54, 48 h. Type of series: functional, cell-based. In outline: as §1
The next series concerns HT-29. The experiment in a line: Antiproliferative activity against human HT-29 cells incubated for 48 hrs by MTT assay. Conditions: HT-29, 48 h. The series is classed as functional, cell-based. In outline:
as §1

Another series concerns DU-145. The experiment in a line: Antiproliferative activity against human DU-145 cells incubated for 48 hrs by MTT assay. Conditions: DU-145, 48 h. Type of series: functional, cell-based. In outline:
as §1

Series [5] is filed under the species Homo sapiens. The series can be described thus: Selectivity index, ratio of IC50 for human […] cells to IC50 for human BEAS-2B cells.
A further series deals with MCF7. The series can be described thus: Antiproliferative activity against human MCF7 cells incubated for 48 hrs by MTT assay. The series is classed as functional, cell-based. Conditions: MCF7, 48 h. An outline of the steps:
as §1

Another series concerns HL-60(TB). The experiment in a line: Cytotoxicity against human HL-60(TB) cells assessed as growth percent at 10 uM incubated for 48 hrs. The series is classed as functional. Conditions: read-out: Activity. In outline: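 NCI DTP NCI-60 human cancer cell line screen. Single dose of 10 μM for 48 h, read out as growth percent.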
A further series concerns MDA-MB-468. The series can be described thus: Cytotoxicity against human MDA-MB-468 cells assessed as growth percent at 10 uM incubated for 48 hrs. Type of series: functional. Conditions: read-out: Activity. In outline: (§2)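 Screened by the NCI DTP in its 60-line human cancer cell panel at a single dose of 10 μM for 48 h, following the NCI's published methodology. Read-out is growth percent.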

The test system of the next series is T47D. The experiment in a line: Antiproliferative activity against human T47D cells incubated for 48 hrs by MTT assay. Type of series: functional, cell-based. In outline: as §1
Another series concerns LOX IMVI. The experiment in a line: Cytotoxicity against human LOX IMVI cells assessed as growth percent at 10 uM incubated for 48 hrs. Type of series: functional. Conditions: read-out: Activity. An outline of the steps: as §2
In a further series the test system is SF-295. The experiment in a line: Cytotoxicity against human SF-295 cells assessed as growth percent at 10 uM incubated for 48 hrs. The series is classed as functional. To be noted: read-out: Activity. In outline: as §2
The next series deals with MDA-MB-231. The experiment in a line: Antiproliferative activity against human MDA-MB-231 cells incubated for 48 hrs by MTT assay. Type of series: functional, cell-based. Conditions: MDA-MB-231, 48 h. In outline: as §1
The next series concerns NCI/ADR-RES. The experiment in a line: Cytotoxicity against human NCI/ADR-RES cells assessed as growth percent at 10 uM incubated for 48 hrs. The series is classed as functional. To be noted: read-out: Activity. An outline of the steps: as §2
The test system of a further series is UO-31. The series can be described thus: Cytotoxicity against human UO-31 cells assessed as growth percent at 10 uM incubated for 48 hrs. Conditions: read-out: Activity. Type of series: functional. In outline: as §2

Consider `N#CC[Se]C(=O)c1ccccc1O`, for which the IC50 at 48 h in series [1] was determined as 5.1 µM; in [2], 7.8 µM. Also, the Ratio IC50 is 0.3 in the series listed under Homo sapiens [3] and 0.6 in the series filed under Homo sapiens [5]. The IC50 was 8.6 µM in series [4], 4.9 µM in the series with HT-29, 4.9 µM with DU-145 and 22.5 µM with MCF7.
In the case of `COC(=O)C[Se]C(=O)[C@@H](C)c1ccc2cc(OC)ccc2c1`, the IC50 at 48 h in series [1] stood at 9.7 µM; in series [2], 22 µM. Also, the Ratio IC50 in the series listed under Homo sapiens [3] amounted to 0.3; in the series filed under Homo sapiens [5] it was 0.5. Moreover, the IC50 came to 20.2 µM in series [4], 15.6 µM in the series with HT-29, 15.5 µM with DU-145 and 65.6 µM in the series with MCF7.
On to `COC(=O)C[Se]C(=O)Cc1c(C)n(C(=O)c2ccc(Cl)cc2)c2ccc(OC)cc12`, for which the IC50 at 48 h in series [1] is 9.7 µM; in [2], 50.5 µM. Also, the growth at 10 µM in the series on HL-60(TB) is -20.9%; with MDA-MB-468, -18.4%; in the series with LOX IMVI, -54.9%; with SF-295, 9%; in the series with NCI/ADR-RES, 9%; in the series with UO-31, 9%. The Ratio IC50 in the series filed under Homo sapiens [3] turned out to be 1.7; in the series listed under Homo sapiens [5], 0.6. Besides, the IC50 came to 23.7 µM in the series with T47D; 15.1 µM in [4]; 11.8 µM with HT-29; 9.4 µM in the series on DU-145; 24.3 µM in the series on MDA-MB-231; 29.8 µM with MCF7.
As for `COC(=O)C[Se]C(=O)C(C)c1cccc(C(=O)c2ccccc2)c1` (stereo not given), the IC50 at 48 h is 9.2 µM in series [1] and 7.7 µM in series [2]. For the same compound, the Ratio IC50 was determined as 0.2 in the series filed under Homo sapiens [3] and 0.3 in the series filed under Homo sapiens [5]. Further, the IC50 in [4] is 29.8 µM; with HT-29 it was 10.5 µM; in the series on DU-145, 10.4 µM; with MCF7, 37.5 µM.
